Measured values published in PubChem BioAssay.
The source made the active and inactive calls.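 Rule for the calls, unless noted: active = a full or partial loss of lipid-probe fluorescence in the fish gall bladder, intestine or both, judged by eye; inactive = no fluorescence loss, or compound toxic to the fish.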

Tests used:
[1] = inhibitors of TNFa-induced NFkB p65 translocation, primary screen, imaging, HUVEC, MLSMR starter and 10KST1 sets (AID 438;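 active = inhibition above 20% together with a positive visual image hit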;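 note: compound added about 3h40 before a 20 min TNFalpha stimulation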;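 for inhibition: signal is the nuclear over cytoplasmic p65 intensity ratio per well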); details: HUVEC TNFa-induced p65 nuclear translocation; cell count: measured here: nuclei count (cytotoxicity indicator), at 2.08 µM; inhibition: at 2 µM, stronger effect = higher value, 0% TNFa-plus-vehicle, 100% no-TNFa wells
[2] = endothelial E-selectin expression blockers – imaging, HUVEC, immunofluorescence, MLSMR starter and 10KST1 sets, primary screen (AID 487;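 active = visually confirmed hit in the image check and inhibition above 20%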;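 for inhibition: signal is fraction of cell area covered by stained E-selectin grains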;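 for nuclei count: 100% = median nuclei count of all wells on the same plate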); details: HUVEC TNFalpha-induced E-selectin immunofluorescence imaging, at 2 µM; inhibition: stronger effect = higher value; nuclei count: measured here: cell number, toxicity
[3] = Primary imaging screen for DUSP6 inhibitors that restore phospho-Erk in transfected HeLa cells, chemical complementation (AID 609;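 active = compounds giving at least 50% inhibition in the cell-based MKP-3 phosphatase rescue imaging test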;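 for inhibition: phospho-Erk level distribution per well compared with pooled transfected vehicle control wells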); details: HeLa MKP-3 transfected, phospho-Erk imaging KS statistic, at 10 µM, cells stimulated with TPA for 15 min
[4] = molecular target: Dual specificity protein phosphatase 6 (Homo sapiens) (UniProt Q16828); test: as above; details: HeLa MKP-3 transfected, phospho-Erk imaging KS statistic; at 10 µM; stronger effect = higher value; cells stimulated with TPA for 15 min
[5] = molecular target: Voltage-gated potassium channel subunit beta-2 (Rattus norvegicus) (UniProt P62483); test: inhibitors of rat Kvbeta2 reductase activity – biochemical, NADPH fluorescence, primary screen (AID 622;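 active = fluorescence slope higher than the sample average by over 3 SD, cut at about -0.22 in these data, passing the limit was not always enough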;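 note: slope of raw intensity against log time taken from 70 to 1610 s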); details: recombinant KvBeta, 4-cyanobenzaldehyde reduction, at 10 µM, stronger effect = higher value
[6] = molecular target: Voltage-gated potassium channel subunit beta-2 (Rattus norvegicus) (UniProt P62483); test: enhancers of rat Kvbeta2 NADPH turnover – biochemical, NADPH fluorescence, primary screen (AID 623;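 active = NADPH fluorescence slope more negative than the mean of all samples by about 3 SD, 99.7% confidence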;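 note: fluorescence intensity change per second fitted from 20 to 320 s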); details: Recombinant KvBeta, NADPH fluorescence decrease slope, 10 min; at 10 µM; stronger effect = lower value
[7] = molecular target: Alpha-2C adrenergic receptor (Homo sapiens) (UniProt P18825); test: compounds altering alpha2C-coupled GIRK flux – cell-based, HEK293 alpha2C/GIRK1/2, thallium flux, primary screen (AID 624;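 active = fluorescence slope after compound addition differing from the mean of all screened samples at 99.7% confidence, in either direction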;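 note: slope of fluorescence ratio to pre-addition baseline per second over 15 to 24 s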); details: thallium flux BTC fluorescence, at 10 µM, actives lie on both sides
[8] = inhibitors of larval lipid processing in zebrafish, primary screen, whole organism, PED6 fluorescence, gall bladder and intestine (AID 686); details: Zebrafish larvae PED6 lipid processing, fluorescence scoring; screened at 20 µM (by protocol);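 note: larvae 5 to 7 days old with five fish per well; signal comes from phospholipase A2 cleavage of quenched PED6 carried via bile; overnight exposure to compound and PED6 before scoring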
Summary of the method: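 System: live zebrafish larvae aged 5-7 days, whole organism; measure: graded gall bladder and intestinal fluorescence inhibition per well; incubation: overnight exposure; reagent: ingested quenched lipid PED6 at 100 nM; signal: By-eye fluorescence microscopy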

[9] = loss of swimming-algae plug formation – whole organism, Chlamydomonas reinhardtii, WT vs cilia-less mutant, absorbance, 96-well, primary screen (AID 463189;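 active = inhibition at or above 50% relative to wild type and mutant plate controls; inactive = inhibition below 50%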;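 note: 0% = wild type cc124 cells in DMSO and 100% = ciliumless bld1 mutant cells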); details: Chlamydomonas reinhardtii gravitaxis, OD600 absorbance, 2 days; at 10 µM; stronger effect = higher value
[10] = measured here: cell density z-score
[11] = measured here: nuclear c-Myc green intensity z-score
[12] = measured here: nuclear pErk red intensity z-score, stronger effect = higher value

Sequence of Alpha-2C adrenergic receptor (Homo sapiens) (P18825 whole entry, looked up): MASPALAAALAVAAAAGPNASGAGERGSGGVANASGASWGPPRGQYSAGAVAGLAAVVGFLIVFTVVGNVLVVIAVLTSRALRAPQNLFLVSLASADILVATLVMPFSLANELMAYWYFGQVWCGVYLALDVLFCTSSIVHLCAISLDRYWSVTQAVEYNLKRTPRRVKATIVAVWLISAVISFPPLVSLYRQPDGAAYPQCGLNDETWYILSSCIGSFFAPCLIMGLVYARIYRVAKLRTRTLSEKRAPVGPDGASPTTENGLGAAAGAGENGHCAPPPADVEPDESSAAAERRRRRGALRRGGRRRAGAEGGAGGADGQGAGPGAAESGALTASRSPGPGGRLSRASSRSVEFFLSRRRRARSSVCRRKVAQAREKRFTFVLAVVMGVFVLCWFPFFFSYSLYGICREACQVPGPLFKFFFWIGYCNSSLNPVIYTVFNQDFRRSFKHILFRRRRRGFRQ
Sequence of Dual specificity protein phosphatase 6 (Homo sapiens) (Q16828 whole entry, looked up): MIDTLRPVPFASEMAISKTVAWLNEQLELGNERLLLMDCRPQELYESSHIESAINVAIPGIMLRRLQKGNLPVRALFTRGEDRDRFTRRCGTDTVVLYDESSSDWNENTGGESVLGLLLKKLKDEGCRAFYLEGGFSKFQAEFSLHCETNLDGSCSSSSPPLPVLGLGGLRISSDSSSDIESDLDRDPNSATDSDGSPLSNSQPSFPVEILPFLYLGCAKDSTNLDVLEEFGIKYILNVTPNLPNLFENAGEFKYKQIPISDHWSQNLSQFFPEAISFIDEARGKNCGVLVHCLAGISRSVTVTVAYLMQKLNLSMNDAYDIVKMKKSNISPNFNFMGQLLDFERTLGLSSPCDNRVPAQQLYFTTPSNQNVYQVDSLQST
Sequence of Voltage-gated potassium channel subunit beta-2 (Rattus norvegicus) (P62483 whole entry, looked up): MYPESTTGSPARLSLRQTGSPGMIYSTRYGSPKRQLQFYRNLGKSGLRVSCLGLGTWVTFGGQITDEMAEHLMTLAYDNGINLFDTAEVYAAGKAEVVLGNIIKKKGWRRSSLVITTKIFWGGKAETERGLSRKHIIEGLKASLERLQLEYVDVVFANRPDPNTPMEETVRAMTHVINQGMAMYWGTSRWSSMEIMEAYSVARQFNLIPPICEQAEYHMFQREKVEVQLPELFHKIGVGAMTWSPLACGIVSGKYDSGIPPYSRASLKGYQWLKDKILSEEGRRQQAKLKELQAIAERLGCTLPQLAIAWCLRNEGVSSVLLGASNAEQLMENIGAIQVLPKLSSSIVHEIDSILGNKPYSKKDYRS

Row | SMILES | cell count [1] | inhibition [1] | inhibition [2] | nuclei count [2] [%] | z-score [3, 10] | z-score [3, 11] | z-score [3, 12] | inhibition [4] | fluorescence slope [5] | NADPH fluorescence slope [6] | slope [7] | outcome [8] | inhibition [9]
1 | O=C(CN1C(=O)c2ccccc2C1=O)NCc1ccncc1 | 357 | -6.8% (inactive) | -60.9% (inactive) | 167 | 0.341 | -1.51 | 1.76 | -10.6% (inactive) | -0.432 (inactive) | -0.000133 (inactive) | 0.00529 (inactive) | inactive | 31% (inactive)
2 | CCCCNC(=O)C(C#N)c1nc2ccccc2nc1N1CCN(Cc2ccc3c(c2)OCO3)CC1 (stereo unspecified) | 555 | -0.5% (inactive) | 21.5% (inactive) | 145 | -1.05 | -1.11 | 1.27 | 15% (inactive) | -0.362 (inactive) | -1.5e-05 (inactive) | 0.00451 (inactive) | inactive | 12.9% (inactive)
3 | Cc1ccc(C)c(OCc2nnc(NC(=O)c3ccco3)s2)c1 | 656 | -2.1% (inactive) | 37.1% (inactive) | 191 | -0.0885 | 2.13 | -0.0889 | -4.27% (inactive) | -0.389 (inactive) | -5.4e-05 (inactive) | 0.0056 (inactive) | inactive | -2.58% (inactive)
4 | CC(C)Cn1cnc2c(c1=O)c1nc3ccccc3nc1n2Cc1ccc2c(c1)OCO2 | 361 | -3.7% (inactive) | -15.2% (inactive) | 149 | 0.279 | -0.729 | -0.248 | 9.42% (inactive) | -0.393 (inactive) | -0.000121 (inactive) | 0.00801 (inactive) | inactive | 1.23% (inactive)
5 | CCCOc1ccc(/C(O)=C2/C(=O)C(=O)N(CCCN3CCOCC3)C2c2ccncc2)cc1 (stereo unspecified) | 398 | -0.5% (inactive) | -151% (inactive) | 145 | 0.781 | 0.803 | -0.95 | -8.27% (inactive) | -0.341 (inactive) | -1.2e-05 (inactive) | 0.0051 (inactive) | inactive | 0.312% (inactive)
6 | COc1ccc(/C(O)=C2/C(=O)C(=O)N(CCN3CCOCC3)C2c2ccccn2)cc1 (stereo unspecified) | 316 | -13.6% (inactive) | 25.6% (inactive) | 75.8 | -1.25 | 0.879 | 1.18 | -7.79% (inactive) | -0.44 (inactive) | -1.3e-05 (inactive) | 0.00633 (inactive) | inactive | 25.9% (inactive)
7 | N#Cc1c(N)nc(SCC(=O)NCCc2ccccc2)c(C#N)c1-c1cccs1 | 441 | 3.4% (inactive) | 19.3% (inactive) | 62.6 | -1.05 | -0.516 | 1.34 | 7.83% (inactive) | -0.418 (inactive) | -1.6e-05 (inactive) | 0.00734 (inactive) | inactive | -7.92% (inactive)
8 | COc1cc(C2C(C#N)=C(N)Oc3cc(C)n(CCN4CCOCC4)c(=O)c32)cc(OC)c1OC (stereo unspecified) | 388 | 4% (inactive) | -116% (inactive) | 142 | -0.238 | -0.479 | -0.461 | -4.7% (inactive) | -0.468 (inactive) | -4.4e-05 (inactive) | 0.0078 (inactive) | inactive | -6.44% (inactive)
9 | O=S1CCCSC1c1cccnc1 (stereo unspecified) | 524 | -10.3% (inactive) | -190% (inactive) | 144 | 1.86 | -0.668 | -1.2 | 13.9% (inactive) | -0.507 (inactive) | -1.9e-05 (inactive) | 0.00681 (inactive) | inactive | 2.49% (inactive)
10 | c1ccc(C2=Nn3c(nnc3-c3ccccn3)SC2)cc1 | 589 | -10.9% (inactive) | -79.3% (inactive) | 170 | -0.434 | 1.46 | 1.25 | -9.66% (inactive) | -0.412 (inactive) | -0.000132 (inactive) | 0.00684 (inactive) | inactive | -6.13% (inactive)
11 | CN(Cc1c(O)ccc2c1oc(=O)c1ccccc12)C1CCCCC1 | 585 | -2.8% (inactive) | 6.7% (inactive) | 172 | 0.636 | 0.684 | 0.214 | -4.27% (inactive) | -0.348 (inactive) | -7e-05 (inactive) | 0.00514 (inactive) | inactive | 3.79% (inactive)
12 | C=CCOc1nc2c(c(=O)n(C)c(=O)n2C)n1Cc1ccc(Cl)cc1 | 659 | 7.6% (inactive) | -11.6% (inactive) | 137 | -0.719 | 0.0983 | 0.628 | 27.5% (inactive) | -0.516 (inactive) | -0.000102 (inactive) | 0.00536 (inactive) | inactive | 4.31% (inactive)
